The structures appear in SMILES notation.

Consider six compounds from ChEMBL document CHEMBL1129310, “(Aminoalkyl)indole isothiocyanates as potential electrophilic affinity ligands for the brain cannabinoid receptor” (J Med Chem, 1996).

T1 sequence (P20272 whole entry): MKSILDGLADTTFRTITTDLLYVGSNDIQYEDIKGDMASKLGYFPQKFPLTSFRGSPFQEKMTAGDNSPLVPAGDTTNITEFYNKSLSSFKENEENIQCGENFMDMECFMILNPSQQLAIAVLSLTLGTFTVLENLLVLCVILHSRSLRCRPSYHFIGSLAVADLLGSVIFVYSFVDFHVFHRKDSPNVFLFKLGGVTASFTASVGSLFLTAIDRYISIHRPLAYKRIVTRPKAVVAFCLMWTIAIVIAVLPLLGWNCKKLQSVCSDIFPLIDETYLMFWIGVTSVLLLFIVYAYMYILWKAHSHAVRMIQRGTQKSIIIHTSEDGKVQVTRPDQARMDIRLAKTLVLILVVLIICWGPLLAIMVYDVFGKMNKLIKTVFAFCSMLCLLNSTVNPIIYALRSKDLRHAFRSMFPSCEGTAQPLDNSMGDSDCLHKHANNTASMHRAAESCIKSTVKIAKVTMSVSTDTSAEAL

One assay concerns the target T1, Cannabinoid receptor 1 (Rattus norvegicus, UniProt P20272). The assay is described as follows: Binding affinity against brain cannabinoid receptor 1 using [3H]CP-55940 as radioligand at 0.25 nM concentration. Summed up:
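Rat brain P2 membranes (30 µg protein) were suspended in 20 mM potassium diethylmalonate pH 7.5 with 2.25 mM MgCl2 and 0.025% β-cyclodextrin, then incubated with [3H]CP-55940 for 1 h at 30 °C. Compounds came from DMSO stocks diluted through β-cyclodextrin. The reaction was stopped with BSA and glass-fibre filtration. Nonspecific binding was defined with 0.1 µM desacetyllevonantradol. Displacement curves were fitted by nonlinear regression, triplicate points.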
A word on the IC50: it is the concentration at which inhibition is half-maximal. Higher therefore signals weaker potency. As to `O=C(c1cccc2cc(N=C=S)ccc12)c1cn(CCN2CCOCC2)c2ccccc12`, the IC50 stood at 530 nM.
Consider `O=C(c1ccc(N=C=S)c2ccccc12)c1cn(CCN2CCOCC2)c2ccccc12`, for which the IC50 worked out at 440 nM.
Still for that read-out and setting: in the case of `O=C(c1cc(N=C=S)cc2ccccc12)c1cn(CCN2CCOCC2)c2ccccc12` it was 920 nM; in that of `O=C(c1cccc2ccccc12)c1cn(CCN2CCOCC2)c2cc(N=C=S)ccc12`, 160 nM.
The same measure, in the same setting: under `O=C(c1cccc2ccccc12)c1cn(CCN2CCOCC2)c2ccccc12` stands 46 nM.

In another assay the target is T1, Cannabinoid receptor 1. Description: Binding affinity against brain Cannabinoid receptor 1 using [3H]CP-55940 as radioligand at 1.1 nM concentration.
In turn, `Cc1c(C(=O)c2ccc(N=C=S)c3ccccc23)c2ccccc2n1CCN1CCOCC1` came in with an IC50 of 690 nM.
